MsrA inhibitor: bovine MsrA inhibition. purified bovine MsrA, absorbance read-out. inhibition, % at 15.5 µM. actives 0.75% (n = 360,000). AID 651718; in the data active = inhibition above about 4.5%;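 note: 0% = vehicle wells with enzyme and 100% = reference inhibitor wells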
Rev-erbA mod: modulates human Rev-erb alpha binding to DNA | Rev-erbα–FITC-DNA binding, fluorescence polarization, 90 min | activity, % at 10 µM | actives 0.79% (n = 370,000);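 active = activity above about 14%, limit read from the data; passing the limit was not always enough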;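 note: 0% = DMSO wells with 35 nM protein and 100% = DMSO wells with 750 nM protein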
Target sequence (P20393 whole entry, looked up): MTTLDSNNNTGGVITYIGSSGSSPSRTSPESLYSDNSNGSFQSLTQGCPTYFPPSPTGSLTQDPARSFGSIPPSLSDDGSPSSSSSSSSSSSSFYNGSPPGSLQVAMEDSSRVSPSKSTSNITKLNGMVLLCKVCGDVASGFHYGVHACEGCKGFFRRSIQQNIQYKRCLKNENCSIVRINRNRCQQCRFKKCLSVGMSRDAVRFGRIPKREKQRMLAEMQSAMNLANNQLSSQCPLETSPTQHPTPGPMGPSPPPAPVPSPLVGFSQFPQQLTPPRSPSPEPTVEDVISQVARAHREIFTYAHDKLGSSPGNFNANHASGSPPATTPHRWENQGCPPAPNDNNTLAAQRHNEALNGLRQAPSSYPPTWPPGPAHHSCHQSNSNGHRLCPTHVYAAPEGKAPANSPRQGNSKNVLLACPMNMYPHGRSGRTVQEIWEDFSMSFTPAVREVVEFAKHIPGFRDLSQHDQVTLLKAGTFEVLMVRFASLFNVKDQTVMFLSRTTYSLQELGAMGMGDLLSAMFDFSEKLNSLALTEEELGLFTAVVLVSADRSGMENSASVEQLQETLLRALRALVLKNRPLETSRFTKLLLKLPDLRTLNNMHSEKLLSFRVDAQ
bovine MsrA act: activators of bovine methionine sulfoxide reductase A. purified bovine MsrA, absorbance read-out. activation, % at 10.6 µM. actives 0.3% (n = 360,000). AID 602163; in the data active = activation above about 7.5%;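 note: 0% = vehicle and 100% = reference activator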
ARFGAP1 inhibitor: inhibitors of rat ARFGAP1; Q62848; Arfgap1-stimulated ARF1 GTP hydrolysis, GDP FP detection; inhibition, % at 16.5 µM; actives 0.26% (n = 360,000); AID 651572;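 active = inhibition above a per-plate limit, mean inhibition of low control wells plus 3 SD, cut at about 25% in these data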;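 note: 0% = DMSO wells with enzyme and 100% = wells lacking Arfgap1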
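Assay system: purified rat His6-Arfgap1 residues 1-136 (GAP domain); Reagent: human Δ17 ARF1 bound to GTP; Dosing: 16.5 µM single point, 1.26% DMSO; Times: GTP hydrolysis reaction 2 h at 25 °C; Signal: FP, GDP Alexa 633 tracer displaced from anti-GDP antibody, 620/688 nm; Measure: % inhibition from polarization.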
ASAP1 inh: blocks human ASAP1-stimulated Arf1 GTP hydrolysis; GDP FP detection; inhibition, % at 16.5 µM; actives 0.19% (n = 360,000); AID 624377; in the data active = inhibition above about 25%;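 note: 0% = vehicle with enzyme and substrate and 100% = no enzyme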
sPLA2-III inh: Inhibits HGIII-sPLA2 liposome hydrolysis, primary screen. Q9NZ20. QFRET BODIPY PC-A2 liposome hydrolysis, fluorescence. inhibition, % at 12.2 µM. actives 0.56% (n = 370,000). AID 743126;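 active = inhibition above mean plus 3 SD of compounds lying within the high and low control bounds, cut at about 19% in these data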;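 note: 0% = median of test compound wells and 100% = no enzyme DMSO wells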
Rev-erbA confirm: Rev-erb alpha (human) modulation, hit confirmation; shares compounds with Rev-erbA mod; Rev-erb alpha FITC-DNA binding, fluorescence polarization, 90 min; activation, % at 25 µM; actives 61% (n = 3,000); AID 1259319;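 active = activation at or above a set limit, or at least 3 SD above the negative control mean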;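 note: 0% = 35 nM protein with DMSO and 100% = 750 nM protein high control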
RORg DNA counter: counter-screen for Rev-erb alpha modulators: RORgamma DNA binding. shares compounds with Rev-erbA mod. purified RORgamma protein-FITC-DNA binding, fluorescence polarization. IC50, µM. actives 8% (n = 910);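 active = Compounds whose fitted half-maximal concentration for disrupting protein-DNA binding is below 10 micromolar; the record names Rev-erb in its text, so the target is in doubt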
* = called active by the depositor; i = inactive; · = no result shown; + = active, no number. Only some compounds are listed: those with a hit (about 2.7% of all), similar ones and a draw of the others.

SMILES | MsrA inhibitor | Rev-erbA mod | bovine MsrA act | ARFGAP1 inhibitor | ASAP1 inh | sPLA2-III inh | Rev-erbA confirm | others
CCn1c2ccccc2c2cc(NC(=O)COC(=O)c3cccc(F)c3)ccc21 | · | 0 | · | · | · | 3 | ·
Oc1ccccc1-c1cc(C(F)(F)C(F)F)nc(-c2ccccc2)n1 | 0 | 4 | -6 | -9 | -4 | 2 | ·
C=CCNc1oc(-c2ccc(Cl)cc2)nc1C#N | 1 | 1 | -7 | -5 | -9 | 7 | ·
COC(=O)C1CN(CCc2ccccc2)CCS(=O)(=O)N1Cc1ccc(C)cc1 (stereo not drawn) | · | -8 | · | · | · | -9 | ·
Cc1cccc2c(C(=O)n3cccn3)cc(-c3ccccc3Cl)nc12 | 1 | 31* | -3 | 5 | -3 | -5 | 7
CC(C)n1c(CNC(=O)c2ccccc2F)nnc1SCC(=O)c1ccc(F)cc1 | 1 | -3 | -2 | -5 | -7 | 3 | ·
COc1ccc(CN2CN3Cc4cc(F)ccc4C3CS2(=O)=O)cc1 (stereo not drawn) | · | 7 | · | · | · | 8 | ·
CCOC(=O)/C(C#N)=C\C=C1C=CN(C)C=C1 | 0 | 31* | -5 | -5 | 4 | -8 | 28*
O=C(CSc1nccn1Cc1ccc(F)cc1)NC1CCCCC1 | 0 | 1 | -2 | -2 | -3 | -6 | ·
O=C(N/N=C/c1ccccc1)c1ccc2c(c1)OCO2 | 1 | 1 | -2 | 7 | -10 | 11 | ·
Cc1cc(C)n2nc(-c3ccc(Br)cc3)cc2n1 | 1 | 27* | 0 | -4 | 8 | -2 | 3
O=c1[nH]cnc2c1ncn2C1O[C@H](CO)[C@@H](O)[C@H]1O (stereo partly drawn) | · | -3 | · | · | · | · | ·
COCCNC(=O)/C(C#N)=C/c1ccc(C(=O)O)cc1 | -1 | · | 0 | -8 | 0 | 1 | ·
CCn1c(=NC(=O)C2COc3ccccc3O2)sc2c(OC)ccc(OC)c21 (stereo not drawn) | 2 | 47* | -1 | -1 | -4 | 1 | 18
Cn1c(=O)c(Nc2ccc(Cl)cc2)c2c3c(cccc31)C(=O)c1ccccc1-2 | -1 | 24* | · | -7 | -7 | -65 | 12
Nc1[nH]n(-c2ccccc2)c(=O)c1N=Nc1ccc2c(c1)OCCO2 | 0 | 7 | -9 | 3 | 9 | 2 | ·
CCOC(=O)c1sc2nc(C)[nH]c(=S)c2c1C | 1 | 62* | -3 | -5 | -8 | 6 | 19*
Cc1ccccc1NC(=O)CSc1nc2c(c(-c3ccco3)c1C#N)CCCC2 | · | 15 | -1 | · | · | · | ·
COc1ccccc1NC(=O)COC(=O)C12CC3CC(CC(Br)(C3)C1)C2 | 0 | 2 | -1 | -2 | 3 | -15 | ·
S=c1[nH]c(-c2ccccc2)cn1/N=C/c1ccc(Br)cc1 | 0 | -2 | -1 | -8 | 10 | 0 | ·
CCn1c(C)nc2cc(C(=O)NNC(=S)Nc3ccccc3OC)ccc21 | 0 | -9 | · | 2 | -9 | 10 | ·
Cc1cc(Cl)ccc1Oc1ncc(-c2ccc(Cl)cc2)cn1 | -2 | 24* | -4 | 2 | -4 | 6 | 18*
Cc1ccc(C(c2sc3nc(C)nn3c2O)N2CCN(CCO)CC2)cc1 (stereo not drawn) | 1 | 17* | -2 | 9 | 2 | 2 | 6
C[C@H](CO)N1C[C@H](C)[C@@H](CN(C)S(=O)(=O)c2cccs2)Oc2ccc(NC(=O)Nc3ccc(C(F)(F)F)cc3)cc2C1=O | 0 | 0 | 0 | 1 | 13 | -33 | ·
Cc1cccc(-c2nc3c(c(=O)c4ccccc4n3C)c(=O)n2-c2ccccc2)c1 | 2 | 40* | -2 | 2 | -14 | 10 | 29*
SMILES | MsrA inhibitor | Rev-erbA mod | bovine MsrA act | ARFGAP1 inhibitor | ASAP1 inh | sPLA2-III inh | Rev-erbA confirm | others
O=C(NCCc1c[nH]c2ccccc12)OCc1cn(-c2ccc(F)cc2)nn1 | · | 3 | · | · | · | -68 | ·
CCCCn1c(-c2ccc(F)c(F)c2)nc2cc3[nH]c(=O)c(C(C)C)nc3cc21 | 2 | 18* | -2 | 7 | 3 | -9 | 14
O=C(COC(=O)c1ccc2ccccc2c1)Nc1ncc(C(F)(F)F)cc1Cl | -1 | 34* | -7 | 6 | 6 | -3 | 13
O=C(OCCN1C(=O)c2cccc3c(N4CCOCC4)ccc(c23)C1=O)c1ccccc1Cl | 0 | 40* | -1 | 10 | 18 | -106 | 56* | RORg DNA counter=>40
COC[C@H]1CCCN1c1ccc2c(c1)O[C@H](C)CCN(C1CC1)S2(=O)=O | · | -2 | · | · | · | -6 | ·
COc1ccc(OC)c2c1sc(=NC(=O)C1CCCCC1)n2C | 1 | 44* | -4 | 3 | 5 | 15 | -15
O=c1[nH]c(/C=C/c2cccc3ccccc23)nc2ccccc12 | 0 | 60* | -1 | 3 | 11 | -5 | 25*
COC(=O)C1CN(CCc2ccccc2)CCS(=O)(=O)N1Cc1ccccc1 (stereo not drawn) | · | 1 | · | · | · | -2 | ·
CCOc1ccc(NC(=S)Nc2ccc(OC)cc2)cc1 | 1 | -6 | -1 | -6 | -4 | 8 | ·
COc1ccc2nc(C(F)(F)C(F)(F)F)c(C#N)c(N)c2c1 | 0 | 46* | -4 | 20 | 18 | -11 | 28*
COc1ccc(CNC(=O)CN2C(=O)C3CCCN3c3ncc(Cl)cc32)cc1 (stereo not drawn) | 1 | 43* | -1 | 3 | 3 | -14 | 36*
CCN(CC)c1ccc(/C=C(\C#N)C(=O)c2ccc(Br)cc2)cc1 | 0 | 59* | -7 | 4 | 2 | -16 | 70* | RORg DNA counter=>40
COC(=O)c1sc2nc(-c3ccccc3)c3c(c2c1N)CCCC3 | 0 | 69* | -12 | 8 | 4 | 5 | 39* | RORg DNA counter=>40
C=CCN1C(=O)[C@H](CC(=O)NCC2CCCCC2)[C@@]2(C(=O)OCC)CCCC=C12 | · | 7 | · | · | · | 5 | ·
O=C1CCC2(CCC(c3ccccc3)CC2)N1CCCO (stereo not drawn) | · | 0 | · | · | · | 3 | ·
O=S1(=O)c2ccc(Br)cc2OCCC2CCCCN21 (stereo not drawn) | 0 | -4 | · | -3 | 5 | -1 | ·
C[C@@H]1CCCCO[C@@H](CN(C)C(=O)Nc2ccc(F)cc2)[C@@H](C)CN([C@H](C)CO)C(=O)c2cc(NC(=O)Nc3ccc4c(c3)OCO4)ccc2O1 | 2 | -5 | · | 1 | 4 | -26 | ·
